In publication PMC3759818 (Pharmaceutical research, 2009):
pIC50: −log10 of the molar value. Several values for one entry are separate records, joined by “and”; a condition that tells them apart may be missing. Equal values may be shown once. Entries after “also recorded” stand apart in the source; their conditions may differ. Blank lines part the entries; values can stand above or below the compound they belong to.

Key:
Water solubility = assay type: physicochemical; details: data not shown
[1] = DPPH radical scavenging assay; assay type: biochemical; details: read-out: IC50, DPPH radical scavenging; data not shown
NF-κB = assay type: cell-based, human; details: MIAPaCa-2 cells, EMSA
[2] = tested on: COX-2 positive BxPC-3 pancreatic cancer cells; details: BxPC-3 cells, MTT assay; cited from earlier work
[3] = Pancreas pharmacokinetics in mice after single intragastric dose; assay type: in vivo
Outline: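 Female ICR-SCID mice, 7–8 weeks old, 18 per compound, got a single 250 mg/kg dose in sesame oil by intragastric intubation. Two mice were killed at 0, 1, 2, 4, 6, 8, 12, 16 and 24 h. Pancreas was PBS-washed, blotted, weighed, frozen at −80°C, then homogenized in 5 volumes ice-cold 0.9% saline. Homogenate was ethyl acetate-extracted with zileuton internal standard and assayed by LC-MS/MS. Values are means of two mice.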

MIAPaCa-2 cells = assay: PGE2 immunoassay in conditioned medium of MIAPaCa-2 cells; assay type: cell-based, human; details: 1 or 4 μM, 24 h, vs untreated control
BxPC-3 cells = assay: PGE2 immunoassay in conditioned medium of BxPC-3 cells; assay type: cell-based, human; details: 1 or 4 μM, 24 h, vs untreated control
[4] = Serum pharmacokinetics in mice after single intragastric dose; assay type: in vivo
Outline: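 Female ICR-SCID mice, 7–8 weeks old, 18 per compound, got a single oral 250 mg/kg dose in sesame oil by intragastric tube. Two mice were killed at 0–24 h (nine time points). Cardiac blood was clotted and serum stored at −80°C, then ethyl acetate-extracted with zileuton internal standard and assayed by LC-MS/MS. Cmax was read from the curve. AUClast used linear (rising) and log (falling) trapezoids in non-compartmental analysis. Values are means of two mice.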

[5] = serum, oral 1 g/kg body weight, mouse; cited from earlier work
[6] = pancreas, single intragastric 250 mg/kg, mice, mean from two mice
[7] = single intragastric 250 mg/kg, mice, mean from two mice
[8] = female, ICR-SCID, mouse, pancreas, po, 250 mg/kg
[9] = female, ICR-SCID, mouse, po, 250 mg/kg

Water solubility relative to Curcumin (Water solubility): 8.4 fold
pIC50 [1]: 7.30
Cmax in pancreas relative to serum ([3]; at 8 h, oral 250 mg/kg, mice): 44.5 fold
Cmax in pancreas relative to Curcumin ([3]; pancreas, oral 250 mg/kg, mice): 4.3 fold
AUClast (concentration) in pancreas relative to Curcumin ([3]; pancreas, oral 250 mg/kg, mice, 250 mg/kg): 10 fold and 10.6 fold
AUClast [3, 6]: 36.56 µg·h/g
Clast [3, 6]: 0.04 µg/g
Cmax [3, 6]: 9.35 µg/g
Tlast [3, 6]: 12.0 h
Tmax [3, 6]: 8.0 h
Systemic drug level (serum AUClast) relative to Curcumin ([4]; oral 250 mg/kg, mice): 2.7 fold
AUClast [4, 7]: 1220 ng·h/mL
Clast [4, 7]: 40 ng/mL
Cmax [4, 7]: 210 ng/mL
Tlast [4, 7]: 16.0 h
Tmax [4, 7]: 8.0 h
SMILES: COc1cc(/C=C/C(=O)C(=Cc2ccc(F)c(F)c2)C(=O)/C=C/c2ccc(O)c(OC)c2)ccc1O [CDF]
NF-κB DNA-binding activity (NF-κB): the effect was more pronounced with a low concentration of CDF
IC50, anti-proliferative activity [2]: low IC50 value
PGE2 level in conditioned medium (MIAPaCa-2 cells): significant decrease; also recorded: substantial reduction
PGE2 level in conditioned medium (BxPC-3 cells): significant decrease; also recorded: significant reduction

pIC50 [1]: 4.46
Cmax [3, 8]: 2.15 µg/g
Tmax [3, 8]: 1 h
AUClast [3, 6]: 3.46 µg·h/g
Tlast [3, 6]: 16.0 h
Cmax [4, 9]: 220 ng/mL
Tmax [4, 9]: 1 h
Tlast [4, 7]: 8 h and 8.0 h
SMILES: COc1cc(/C=C/C(=O)CC(=O)/C=C/c2ccc(O)c(OC)c2)ccc1O [Curcumin, diferuloylmethane, reference compound]
NF-κB DNA-binding activity (NF-κB): caused down-regulation of NF-κB
PGE2 level in conditioned medium (MIAPaCa-2 cells): significant decrease; also recorded: substantial reduction
PGE2 level in conditioned medium (BxPC-3 cells): such results were not found; also recorded: no significant change
Time of Cmax [5]: 1 h
